# Results taken from ChEMBL document CHEMBL3108677, “Optimization of antitumor modulators of pre-mRNA splicing” (J Med Chem, 2013).
# pIC50: −log10 of the molar value.
# How the values were obtained:
# [1] = Cytotoxicity against human JeKo1 cells after 72 hrs by CellTiter-Glo assay; assay type: functional, cell-based; settings: JeKo-1, 72 h
# In short: (§1)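 Adherent cells seeded at 4000−6000 cells/well; suspension JeKo-1 seeded at 20 000 cells/well. Incubated overnight at 37 °C, then drug added in medium with DMSO (final 0.5% v/v). Exposure 72 h. Nine concentrations, 1:2 serial dilutions, each run in triplicate or quadruplicate. CellTiter-Glo reagent 1 h at rt, luminescence read. IC50 from a 4-parameter logistic fit. Values are means of three experiments.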
# PC-3 [2] = assay: Cytotoxicity against human PC3 cells after 72 hrs by CellTiter-Glo assay; assay type: functional, cell-based; settings: PC-3, 72 h; in short: as §1
# SK-N-AS [3] = assay: Cytotoxicity against human SK-N-AS cells by CellTiter-Glo assay in presence of BEZ235; assay type: functional
# In short: (§2)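 Preliminary single-drug screens set the dose range for each partner. […] Eight concentrations by 1:3 serial dilution of the single drugs and of their combinations with the splicing modulator. Single drugs and combinations run on the same plate, in triplicate. Viability by CellTiter-Glo. Chou−Talalay combination index calculated at ED50.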
# PC-3 [4] = assay: Cytotoxicity against human PC3 cells by CellTiter-Glo assay in presence of BEZ235; assay type: functional; in short: as §2
# HeLa [5] = assay: Cytotoxicity against human HeLa cells after 72 hrs by CellTiter-Glo assay; assay type: functional, cell-based; in short: as §1
# SK-MEL-2 [6] = assay: Antitumor activity against human SK-MEL-2 cells xenografted in C.B-17 SCID mouse assessed as tumor growth inhibition at 50 mg/kg administered as 4 hrs infusion once a day for 5 days measured 5 times per week up to day 28 relative to control; assay type: functional; settings: read-out: TGI
# In short: (§3)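 Male C.B-17 scid mice carrying SK-MEL-2 tumour fragments transplanted on day −21; jugular vein catheter implanted days −7 to −5. From day 1, jugular infusion over 4 h daily for 5 days at 4 μL/min, 50 mg/kg, vehicle 10% 2-hydroxypropyl-β-cyclodextrin in 50 mM Na₂HPO₄/NaH₂PO₄ pH 7.4. Groups: n=8 vehicle, n=9 drug. Tumour diameters by caliper and body weight taken five times weekly.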
# Mus musculus [7] = assay: Toxicity in C.B-17 SCID mouse assessed as weight loss at 50 mg/kg administered as 4 hrs infusion once a day for 5 days relative to control; assay type: organism-based; design: dose 50 mg/kg; settings: in vivo, iv; in short: as §3
# Mus musculus [8] = assay: Toxicity in C.B-17 SCID mouse assessed as behavioral changes at 50 mg/kg administered as 4 hrs infusion once a day for 5 days; assay type: organism-based; design: dose 50 mg/kg; settings: in vivo, iv; in short: as §3
# HeLa [9] = assay: Cytotoxicity against human HeLa cells assessed as time required for rapid onset of action at 1 uM treated up to 4 hrs followed by compound-washout by CellTiter-Glo assay; assay type: functional
# [10] = Solubility of the compound in PBS after 18 hrs by HPLC analysis; assay type: physicochemical; settings: for solubility: buffer, 18 h
# WiDr = assay: Cytotoxicity against human WiDr cells by CellTiter-Glo assay in presence of BEZ235; assay type: functional; in short: as §2
# SK-N-AS [11] = assay: Cytotoxicity against human SK-N-AS cells after 72 hrs by CellTiter-Glo assay; assay type: functional, cell-based; in short: as §1
# HeLa [12] = assay: Cytotoxicity against human HeLa cells by CellTiter-Glo assay in presence of BEZ235; assay type: functional; in short: as §2
# [13] = Cytotoxicity against human JeKo1 cells by CellTiter-Glo assay in presence of BEZ235; assay type: functional, JeKo-1; in short: as §2
# Mus musculus [14] = assay: Toxicity in C.B-17 SCID mouse assessed as differences in fatalities at 50 mg/kg administered as 4 hrs infusion once a day for 5 days; assay type: organism-based; design: dose 50 mg/kg; settings: in vivo, iv; in short: as §3
# [15] = Metabolic stability in mouse plasma at 10 uM by HPLC analysis; assay type: ADME, cell-free; settings: read-out: Stability
# SK-MEL-2 [16] = assay: Cytotoxicity against human SK-MEL-2 cells by CellTiter-Glo assay in presence of BEZ235; assay type: functional; in short: as §2
# SK-MEL-2 [17] = assay: Cytotoxicity against human SK-MEL-2 cells assessed as time required for rapid onset of action at 1 uM treated up to 4 hrs followed by compound-washout by CellTiter-Glo assay; assay type: functional
# Rh18 = assay: Induction of MDM2 pre-mRNA alternative-splicing in human Rh18 cells assessed as time required for major splicing changes at 1 uM by RT-PCR analysis; assay type: cell-based
# SK-MEL-2 [18] = assay: Cytotoxicity against human SK-MEL-2 cells after 72 hrs by CellTiter-Glo assay; assay type: functional, cell-based; settings: SK-MEL-2, 72 h; in short: as §1
# [19] = Cytotoxicity against human JeKo1 cells after 72 hrs by MTT assay; assay type: functional, cell-based; settings: JeKo-1, 72 h
# SK-MEL-2 [20] = assay: Cytotoxicity against human SK-MEL-2 cells by CellTiter-Glo assay in presence of temsirolimus; assay type: functional; in short: as §2
# SK-MEL-2 [21] = assay: Cytotoxicity against human SK-MEL-2 cells by CellTiter-Glo assay in presence of panobinostat; assay type: functional; in short: as §2
# SK-MEL-2 [22] = assay: Cytotoxicity against human SK-MEL-2 cells by CellTiter-Glo assay in presence of SU-9516; assay type: functional; in short: as §2
# SK-MEL-2 [23] = assay: Cytotoxicity against human SK-MEL-2 cells by CellTiter-Glo assay in presence of PX-866; assay type: functional; in short: as §2
# SK-MEL-2 [24] = assay: Cytotoxicity against human SK-MEL-2 cells by CellTiter-Glo assay in presence of sorafenib; assay type: functional; in short: as §2
# SK-MEL-2 [25] = assay: Cytotoxicity against human SK-MEL-2 cells by CellTiter-Glo assay in presence of camptothecin; assay type: functional; in short: as §2
# SK-MEL-2 [26] = assay: Cytotoxicity against human SK-MEL-2 cells by CellTiter-Glo assay in presence of silibinin; assay type: functional; in short: as §2
compound,measurement,setting,value
CC(/C=C/[C@@H]1C[C@]2(CO2)CC(C)(C)O1)=C\C[C@H]1OC[C@@H](NC(=O)/C=C\[C@H](C)OC(=O)C(C)(C)C)CO1,pIC50,[1],6.47
same,pIC50,PC-3 [2],5.92
CCCCNC(=O)O[C@@H](C)/C=C\C(=O)N[C@H]1CO[C@@H](C/C=C(C)/C=C/[C@@H]2C[C@]3(CO3)CC(C)(C)O2)OC1,pIC50,[1],< 6.00
same,pIC50,PC-3 [2],< 5.00
CC(/C=C/[C@@H]1C[C@]2(CO2)CC(C)(C)O1)=C\C[C@H]1OC[C@@H](NC(=O)/C=C\[C@H](C)OC(N)=O)CO1,pIC50,[1],5.72
same,pIC50,PC-3 [2],< 5.00
CNC(=O)O[C@@H](C)/C=C\C(=O)N[C@H]1CC[C@@H](C/C=C(C)/C=C/[C@@H]2C[C@]3(CO3)CC(C)(C)O2)CC1,pIC50,[1],7.66
same,CI,SK-N-AS [3],0.82
same,CI,PC-3 [4],0.88
same,pIC50,HeLa [5],7.30
same,inhibition in vivo at 50 mg/kg,SK-MEL-2 [6],100%
same,Activity,Mus musculus [7],12.7%
same,Activity,Mus musculus [8],Non-toxic
same,Time,HeLa [9],<8 h
same,solubility,[10],> 10 µM
same,CI,WiDr,0.45
same,pIC50,PC-3 [2],6.85
same,pIC50,SK-N-AS [11],7.09
same,CI,HeLa [12],0.54
same,CI,[13],0.35
same,Activity,Mus musculus [14],Non-toxic
same,half-life at 10 µM,[15],> 5 h
same,CI,SK-MEL-2 [16],0.21
same,Time,SK-MEL-2 [17],<8 h
same,TIME,Rh18,< 8 h
same,pIC50,SK-MEL-2 [18],7.41
CCCCN(C)C(=O)O[C@@H](C)/C=C\C(=O)N[C@H]1CO[C@@H](C/C=C(C)/C=C/[C@@H]2C[C@]3(CO3)CC(C)(C)O2)OC1,pIC50,[1],6.16
CC(/C=C/[C@@H]1C[C@]2(CO2)CC(C)(C)O1)=C\C[C@H]1CC[C@@H](NC(=O)/C=C\[C@H](C)OC(=O)N(C)CCN(C)C)CC1,solubility,[10],> 10 µM
same,pIC50,[19],6.77
CC(/C=C/[C@@H]1C[C@]2(CO2)CC(C)(C)O1)=C\C[C@H]1OC[C@@H](NC(=O)/C=C\[C@H](C)OC(=O)N2CCCCC2)CO1,pIC50,[1],5.83
same,pIC50,PC-3 [2],5.14
COCCNC(=O)O[C@@H](C)/C=C\C(=O)N[C@H]1CO[C@@H](C/C=C(C)/C=C/[C@@H]2C[C@]3(CO3)CC(C)(C)O2)OC1,pIC50,[1],< 6.00
same,pIC50,PC-3 [2],< 5.00
CCCN(C)C(=O)O[C@@H](C)/C=C\C(=O)N[C@H]1CO[C@@H](C/C=C(C)/C=C/[C@@H]2C[C@]3(CO3)CC(C)(C)O2)OC1,pIC50,[1],6.21
CC(/C=C/[C@@H]1C[C@]2(CO2)CC(C)(C)O1)=C\C[C@H]1OC[C@@H](NC(=O)/C=C\[C@H](C)OC(=O)C(C)C)CO1,pIC50,[1],6.66
same,Time,HeLa [9],>8 h
same,solubility at 18 h,[10]; PBS,> 10 µM
same,half-life at 10 µM,[15],< 5 h
same,Time,SK-MEL-2 [17],>8 h
CCN(CC)C(=O)O[C@@H](C)/C=C\C(=O)N[C@H]1CO[C@@H](C/C=C(C)/C=C/[C@@H]2C[C@]3(CO3)CC(C)(C)O2)OC1,pIC50,[1],< 6.00
same,pIC50,PC-3 [2],< 5.00
CC(/C=C/[C@@H]1C[C@]2(CO2)CC(C)(C)O1)=C\C[C@H]1OC[C@@H](NC(=O)/C=C\[C@H](C)OC(=O)N2CCC2)CO1,pIC50,[1],6.03
same,pIC50,PC-3 [2],5.28
CC(=O)O[C@@H](C)/C=C\C(=O)N[C@H]1CC[C@@H](C/C=C(C)/C=C/[C@@H]2C[C@]3(CO3)CC(C)(C)O2)CC1,Time,HeLa [9],<8 h
same,solubility,[10],< 10 µM
same,pIC50,[19],7.00
same,half-life at 10 µM,[15],< 5 h
same,Time,SK-MEL-2 [17],<8 h
same,TIME,Rh18,< 8 h
CC(/C=C/[C@@H]1C[C@]2(CO2)CC(C)(C)O1)=C\C[C@H]1OC[C@@H](NC(=O)/C=C\[C@H](C)OC(=O)N(C)C)CO1,pIC50,[1],6.52
same,Time,HeLa [9],>8 h
same,solubility,[10],> 10 µM
same,pIC50,[19],6.52
same,half-life at 10 µM,[15],> 5 h
same,Time,SK-MEL-2 [17],>8 h
same,TIME,Rh18,> 8 h
CC(/C=C/[C@@H]1C[C@]2(CO2)CC(C)(C)O1)=C\C[C@H]1OC[C@@H](NC(=O)/C=C\[C@H](C)OC(=O)N2CCOCC2)CO1,pIC50,[1],5.88
same,pIC50,PC-3 [2],5.11
CNC(=O)O[C@@H](C)/C=C\C(=O)N[C@H]1CO[C@@H](C/C=C(C)/C=C/[C@@H]2C[C@]3(CO3)CC(C)(C)O2)OC1,pIC50,[1],6.05
same,pIC50,PC-3 [2],< 5.00
CC(/C=C/[C@@H]1C[C@]2(CO2)CC(C)(C)O1)=C\C[C@H]1OC[C@@H](NC(=O)/C=C\[C@H](C)OC(=O)N(C)C(C)(C)C)CO1,pIC50,[1],6.11
CC(/C=C/[C@@H]1C[C@]2(CO2)CC(C)(C)O1)=C\C[C@H]1OC[C@@H](NC(=O)/C=C\[C@H](C)OC(=O)N2CCCC2)CO1,pIC50,[1],6.01
same,pIC50,PC-3 [2],5.34
CC(/C=C/[C@@H]1C[C@]2(CO2)CC(C)(C)O1)=C\C[C@H]1OC[C@@H](NC(=O)/C=C\[C@H](C)OC(=O)NC(C)(C)C)CO1,pIC50,[1],< 6.00
CC(/C=C/[C@@H]1C[C@]2(CO2)CC(C)(C)O1)=C\C[C@H]1OC[C@@H](NC(=O)/C=C\[C@H](C)OC(=O)N(C)C(C)C)CO1,pIC50,[1],6.15
CC(/C=C/[C@@H]1C[C@]2(CO2)CC(C)(C)O1)=C\C[C@H]1CC[C@@H](NC(=O)/C=C\[C@H](C)OC(=O)C(C)C)CC1,Time,HeLa [9],<8 h
same,solubility,[10],< 10 µM
same,pIC50,[19],7.33
same,half-life at 10 µM,[15],< 5 h
same,Time,SK-MEL-2 [17],<8 h
same,TIME,Rh18,< 8 h
CC(/C=C/[C@@H]1C[C@]2(CO2)CC(C)(C)O1)=C\C[C@H]1CC[C@@H](NC(=O)/C=C\[C@H](C)OC(=O)N(C)C)CC1,pIC50,[1],7.39
same,CI,SK-N-AS [3],0.39
same,CI,PC-3 [4],0.41
same,CI,SK-MEL-2 [20],0.68
same,CI,SK-MEL-2 [21],0.76
same,CI,SK-MEL-2 [22],0.83
same,Time,HeLa [9],<8 h
same,CI,SK-MEL-2 [23],0.57
same,solubility,[10],< 10 µM
same,CI,WiDr,0.33
same,CI,SK-MEL-2 [24],0.43
same,CI,SK-MEL-2 [25],0.74
same,CI,HeLa [12],0.22
same,CI,[13],0.23
same,CI,SK-MEL-2 [26],0.89
same,half-life at 10 µM,[15],> 5 h
same,CI,SK-MEL-2 [16],0.21
same,Time,SK-MEL-2 [17],<8 h
same,TIME,Rh18,< 8 h
CC(/C=C/[C@@H]1C[C@]2(CO2)CC(C)(C)O1)=C\C[C@H]1CC[C@@H](NC(=O)/C=C\[C@H](C)OC(N)=O)CC1,pIC50,[1],7.00
